# Source: ChEMBL document CHEMBL2040727, “Substituted thiazoles VI. Synthesis and antitumor activity of new 2-acetamido- and 2 or 3-propanamido-thiazole analogs” (2012)
# Tested on: SK-MEL-5
# Experiment: Growth inhibition of human SK-MEL-5 cells at 10 uM after 48 hrs by coulter counter analysis
# Assay type: functional
# Conditions: SK-MEL-5, 48 h, read-out: GI
# Method in brief: (§1)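 Single-dose NCI 60-line panel screen of test compounds. Cells grown in RPMI 1640 with 10% FBS. Compounds dissolved in DMSO, then diluted in phosphate buffer saline (final DMSO below 1%). Wells run in duplicate at 6 × 10⁴ cells/ml. Controls held PBS and DMSO at matching dilutions. Incubation 48 h at 37 °C under humidified 5% CO2. Cells diluted tenfold in saline and counted by Coulter counter. Percent growth inhibition taken from mean-graph of treated-cell growth.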
row,Structure (SMILES),inhibition of growth at 10 µM [%]
1,CCOC(=O)c1sc(NC(=O)C(C)N2CCOCC2)nc1C (stereo not drawn),< 10

# Tested on: MCF7
# Experiment: Growth inhibition of human MCF7 cells at 10 uM after 48 hrs by coulter counter analysis
# Assay type: functional
# Conditions: MCF7, 48 h, read-out: GI
# Method in brief: as §1
row,Structure (SMILES),inhibition of growth at 10 µM [%]
1,CCOC(=O)c1sc(NC(=O)C(C)N2CCOCC2)nc1C (stereo not drawn),< 10

# Tested on: UACC-62
# Experiment: Growth inhibition of human UACC62 cells at 10 uM after 48 hrs by coulter counter analysis
# Assay type: functional
# Conditions: UACC-62, 48 h, read-out: GI
# Method in brief: (§2)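 Single-dose screen in the NCI 60 cell line panel. Cells grown in RPMI 1640 with 10% FBS. Compounds dissolved in DMSO and diluted in phosphate buffered saline, final DMSO under 1%. Duplicate wells seeded from culture at 6 × 10⁴ cells/ml. Incubated 48 h at 37 °C, humidified, 5% CO2. Cells diluted tenfold in saline and Coulter-counted. Percent growth inhibition computed against PBS/DMSO controls.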
row,Structure (SMILES),inhibition of growth at 10 µM [%]
1,CCOC(=O)c1sc(NC(=O)C(C)N2CCOCC2)nc1C (stereo not drawn),< 10

# Tested on: HCT-15
# Experiment: Growth inhibition of human HCT15 cells at 10 uM after 48 hrs by coulter counter analysis
# Assay type: functional
# Conditions: HCT-15, 48 h, read-out: GI
# Method in brief: as §1
row,Structure (SMILES),inhibition of growth at 10 µM [%]
1,CCOC(=O)c1sc(NC(=O)C(C)N2CCOCC2)nc1C (stereo not drawn),< 10

# Tested on: UO-31
# Experiment: Growth inhibition of human UO31 cells at 10 uM after 48 hrs by coulter counter analysis
# Assay type: functional
# Conditions: UO-31, 48 h, read-out: GI
# Method in brief: as §2
row,Structure (SMILES),inhibition of growth at 10 µM [%]
1,CCOC(=O)c1sc(NC(=O)C(C)N2CCOCC2)nc1C (stereo not drawn),14.2

# Tested on: SF-268
# Experiment: Growth inhibition of human SF268 cells at 10 uM after 48 hrs by coulter counter analysis
# Assay type: functional
# Conditions: SF-268, 48 h, read-out: GI
# Method in brief: as §1
row,Structure (SMILES),inhibition of growth at 10 µM [%]
1,CCOC(=O)c1sc(NC(=O)C(C)N2CCOCC2)nc1C (stereo not drawn),< 10

# Tested on: SK-MEL-2
# Experiment: Growth inhibition of human SK-MEL-2 cells at 10 uM after 48 hrs by coulter counter analysis
# Assay type: functional
# Conditions: SK-MEL-2, 48 h, read-out: GI
# Method in brief: as §1
row,Structure (SMILES),inhibition of growth at 10 µM [%]
1,CCOC(=O)c1sc(NC(=O)C(C)N2CCOCC2)nc1C (stereo not drawn),< 10

# Tested on: KM12
# Experiment: Growth inhibition of human KM12 cells at 10 uM after 48 hrs by coulter counter analysis
# Assay type: functional
# Conditions: KM12, 48 h, read-out: GI
# Method in brief: as §1
row,Structure (SMILES),inhibition of growth at 10 µM [%]
1,CCOC(=O)c1sc(NC(=O)C(C)N2CCOCC2)nc1C (stereo not drawn),< 10

# Tested on: HCC 2998
# Experiment: Growth inhibition of human HCC2998 cells at 10 uM after 48 hrs by coulter counter analysis
# Assay type: functional
# Conditions: HCC 2998, 48 h, read-out: GI
# Method in brief: as §1
row,Structure (SMILES),inhibition of growth at 10 µM [%]
1,CCOC(=O)c1sc(NC(=O)C(C)N2CCOCC2)nc1C (stereo not drawn),< 10

# Tested on: Malme-3M
# Experiment: Growth inhibition of human MALME-3M cells at 10 uM after 48 hrs by coulter counter analysis
# Assay type: functional
# Conditions: read-out: GI
# Method in brief: as §1
row,Structure (SMILES),inhibition of growth at 10 µM [%]
1,CCOC(=O)c1sc(NC(=O)C(C)N2CCOCC2)nc1C (stereo not drawn),< 10

# Tested on: SF-539
# Experiment: Growth inhibition of human SF539 cells at 10 uM after 48 hrs by coulter counter analysis
# Assay type: functional
# Conditions: SF-539, 48 h, read-out: GI
# Method in brief: as §1
row,Structure (SMILES),inhibition of growth at 10 µM [%]
1,CCOC(=O)c1sc(NC(=O)C(C)N2CCOCC2)nc1C (stereo not drawn),< 10

# Tested on: SR
# Experiment: Growth inhibition of human SR cells at 10 uM after 48 hrs by coulter counter analysis
# Assay type: functional
# Conditions: read-out: GI
# Method in brief: as §2
row,Structure (SMILES),inhibition of growth at 10 µM [%]
1,CCOC(=O)c1sc(NC(=O)C(C)N2CCOCC2)nc1C (stereo not drawn),< 10

# Tested on: OVCAR-3
# Experiment: Growth inhibition of human OVCAR3 cells at 10 uM after 48 hrs by coulter counter analysis
# Assay type: functional
# Conditions: OVCAR-3, 48 h, read-out: GI
# Method in brief: as §1
row,Structure (SMILES),inhibition of growth at 10 µM [%]
1,CCOC(=O)c1sc(NC(=O)C(C)N2CCOCC2)nc1C (stereo not drawn),< 10

# Tested on: NCI-H522
# Experiment: Growth inhibition of human NCI-H522 cells at 10 uM after 48 hrs by coulter counter analysis
# Assay type: functional
# Conditions: NCI-H522, 48 h, read-out: GI
# Method in brief: as §1
row,Structure (SMILES),inhibition of growth at 10 µM [%]
1,CCOC(=O)c1sc(NC(=O)C(C)N2CCOCC2)nc1C (stereo not drawn),< 10

# Tested on: OVCAR-8
# Experiment: Growth inhibition of human OVCAR8 cells at 10 uM after 48 hrs by coulter counter analysis
# Assay type: functional
# Conditions: OVCAR-8, 48 h, read-out: GI
# Method in brief: as §1
row,Structure (SMILES),inhibition of growth at 10 µM [%]
1,CCOC(=O)c1sc(NC(=O)C(C)N2CCOCC2)nc1C (stereo not drawn),< 10

# Tested on: OVCAR-5
# Experiment: Growth inhibition of human OVCAR5 cells at 10 uM after 48 hrs by coulter counter analysis
# Assay type: functional
# Conditions: OVCAR-5, 48 h, read-out: GI
# Method in brief: as §1
row,Structure (SMILES),inhibition of growth at 10 µM [%]
1,CCOC(=O)c1sc(NC(=O)C(C)N2CCOCC2)nc1C (stereo not drawn),< 10

# Tested on: ACHN
# Experiment: Growth inhibition of human ACHN cells at 10 uM after 48 hrs by coulter counter analysis
# Assay type: functional
# Conditions: read-out: GI
# Method in brief: as §1
row,Structure (SMILES),inhibition of growth at 10 µM [%]
1,CCOC(=O)c1sc(NC(=O)C(C)N2CCOCC2)nc1C (stereo not drawn),< 10

# Tested on: COLO 205
# Experiment: Growth inhibition of human COLO205 cells at 10 uM after 48 hrs by coulter counter analysis
# Assay type: functional
# Conditions: COLO 205, 48 h, read-out: GI
# Method in brief: as §1
row,Structure (SMILES),inhibition of growth at 10 µM [%]
1,CCOC(=O)c1sc(NC(=O)C(C)N2CCOCC2)nc1C (stereo not drawn),< 10
